Data as given in PubChem BioAssay.
The source made the active and inactive calls. Unless noted, no stated cut-off is given here; in the data, active means inhibition above about 30%; inactive means the rest.

What was measured:
[1] = reducers of endogenous Her2 protein level, primary screen, SKBR3 breast tumor cells, AlphaScreen, ATP viability (AID 461;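 active means Her2 level under about 52% in both replicate screens, with viability over 70% of control, limit read from the data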;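 on Her2 level: lower value means less Her2 protein in the cells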;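 on viability: percent of carrier control wells set as 100% viability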); conditions: 18-24 h, measured here: SKBR3 viability, ATP luminescence, at 10 µM
[2] = target: Receptor tyrosine-protein kinase erbB-2 (Homo sapiens) (UniProt P04626); experiment: as above; conditions: 18-24 h, at 10 µM, stronger effect = lower value
[3] = SK-BR-3 cell growth inhibitors, pilot screen, 24 h, human (AID 572;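 active means viability at or below 10% of carrier control in both of two separate runs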;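 further: compound exposure lasted between 18 and 24 h rather than exactly 24 h; 100% = carrier-treated control wells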); conditions: SK-BR-3 viability, CellTiter-Glo luminescence, at 10 µM, stronger effect = lower value
[4] = HUVEC growth inhibition – cell-based, human, primary screen (AID 575;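 active means viability at or below 30% in both replicate assays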;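 further: 100% = median of untreated cell wells with 0.1% DMSO on each plate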); conditions: HUVEC proliferation, CellTiter-Glo luminescence, 72 h; at 10 µM; stronger effect = lower value
Method in brief: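 Test system: HUVEC primary cells. Quantity: 1250 endothelial cells in each well. Dosing: single-point 10 µM, DMSO 0.1% final. Incubation: 72 h treatment at 37 °C. Measured by: CTG luminescence. Control set: DMSO cell controls and MePR drug controls. Plate: collagen-coated 384-well format.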

[5] = growth inhibitors of H69AR lung tumor, primary screen, human, duplicate replicates (AID 580;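 active means viability at or under a set limit in both replicates, limit being median viability minus 3 SD, cut at about 48% in these data, passing the limit was not always enough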;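 further: 100% = mean luminescence of untreated wells and 0% = no signal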); conditions: H69AR lung tumor cells viability, ATP luminescence, 72 h; at 10 µM; stronger effect = lower value
[6] = reversal of MRP1-mediated doxorubicin resistance, pilot screen, H69AR cells, doxorubicin co-treatment (AID 601;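 active means viability loss from added drug above about 55%, and viability with drug at most 40%, in both replicates, limit read from the data, passing the limit was not always enough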); conditions: CellTiter-Glo, 72 h, at 10 µM; for differential viability (reversal): stronger effect = higher value
[7] = 384-well plate pilot, post-Golgi transport modulator project, inhibition of yeast transport mutant growth (AID 636; in the data active means inhibition above about 31%); conditions: absorbance 615 nm, about 18 h, stronger effect = higher value
[8] = growth suppression of yeast trafficking mutant, preliminary HTS, modulators of trafficking downstream of Golgi apparatus project, 1536-format plate, OD 615 nm (AID 637); conditions: yeast transport mutant growth, absorbance 615 nm, 18 h; stronger effect = higher value
[9] = H69AR cells + 2 uM doxorubicin, measured here: viability with 2 uM doxorubicin, stronger effect = lower value
[10] = H69AR cells, compound alone cytotoxicity

Receptor tyrosine-protein kinase erbB-2 (Homo sapiens), sequence (P04626 whole entry, looked up): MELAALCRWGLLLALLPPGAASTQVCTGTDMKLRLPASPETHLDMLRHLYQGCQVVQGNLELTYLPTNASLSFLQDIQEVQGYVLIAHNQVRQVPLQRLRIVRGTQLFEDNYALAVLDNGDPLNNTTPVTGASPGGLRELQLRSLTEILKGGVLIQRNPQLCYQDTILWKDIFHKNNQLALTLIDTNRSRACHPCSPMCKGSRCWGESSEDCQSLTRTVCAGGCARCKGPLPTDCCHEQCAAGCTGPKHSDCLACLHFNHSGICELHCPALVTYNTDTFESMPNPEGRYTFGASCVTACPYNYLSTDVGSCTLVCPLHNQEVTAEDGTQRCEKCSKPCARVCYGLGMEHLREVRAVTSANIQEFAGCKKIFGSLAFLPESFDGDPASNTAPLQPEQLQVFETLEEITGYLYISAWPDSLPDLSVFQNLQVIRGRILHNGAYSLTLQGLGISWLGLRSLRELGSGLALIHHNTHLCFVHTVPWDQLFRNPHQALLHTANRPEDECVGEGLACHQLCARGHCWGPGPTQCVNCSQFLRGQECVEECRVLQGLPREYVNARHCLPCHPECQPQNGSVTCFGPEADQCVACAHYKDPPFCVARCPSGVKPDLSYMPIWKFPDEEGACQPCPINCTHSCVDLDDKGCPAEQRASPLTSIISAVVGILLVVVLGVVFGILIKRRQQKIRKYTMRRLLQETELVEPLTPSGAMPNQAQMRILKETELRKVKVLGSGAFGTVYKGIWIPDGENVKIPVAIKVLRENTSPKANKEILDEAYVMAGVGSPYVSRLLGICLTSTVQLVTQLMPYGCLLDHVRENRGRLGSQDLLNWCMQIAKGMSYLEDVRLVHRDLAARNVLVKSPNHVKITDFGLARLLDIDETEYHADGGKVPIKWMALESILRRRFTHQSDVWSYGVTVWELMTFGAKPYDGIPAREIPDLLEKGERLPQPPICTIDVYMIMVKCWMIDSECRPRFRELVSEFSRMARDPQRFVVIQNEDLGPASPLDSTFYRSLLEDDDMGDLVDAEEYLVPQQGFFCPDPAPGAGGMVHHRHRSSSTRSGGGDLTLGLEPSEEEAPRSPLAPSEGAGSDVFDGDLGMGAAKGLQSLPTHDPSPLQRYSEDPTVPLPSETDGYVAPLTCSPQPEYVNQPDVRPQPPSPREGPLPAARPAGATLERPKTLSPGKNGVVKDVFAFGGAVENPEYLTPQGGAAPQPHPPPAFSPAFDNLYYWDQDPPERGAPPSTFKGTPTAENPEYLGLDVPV

Row | SMILES | viability [1] | Her2 level [2] | viability [3] | viability [4] | viability [5] | differential viability (reversal) ([6]; H69AR cells + 2 uM doxorubicin) | viability [6, 9] | viability [6, 10] | inhibition [7] | inhibition [8]
1 | CCOC(=O)N1CCC(NC(=O)CS(=O)(=O)Cc2nc(-c3ccccc3C)oc2C)CC1 | 105% | 95% (inactive) | 105% (inactive) | 114% (inactive) | 95.7% (inactive) | -4.35% (inactive) | 100% | 95.7% | -3.73% (inactive) | 0.66% (inactive)
2 | Cc1cc(C)n2cc(CSc3nnnn3-c3ccc(Cl)cc3)nc2n1 | 89.5% | 89% (inactive) | 89.5% (inactive) | 94.1% (inactive) | 97.6% (inactive) | 7.13% (inactive) | 90.5% | 97.6% | -1.73% (inactive) | 0.65% (inactive)
3 | CCC(=O)Nc1ccc2nc(SCC(=O)N3CCCC3)sc2c1 | 97.5% | 100% (inactive) | 97.5% (inactive) | 114% (inactive) | 94.1% (inactive) | 5.62% (inactive) | 88.5% | 94.1% | 2.67% (inactive) | 38.4% (active)
4 | Cc1ccc(S(=O)(=O)N(CC(=O)N2CCOCC2)CC(=O)N2CCOCC2)cc1 | 104% | 87% (inactive) | 104% (inactive) | 110% (inactive) | 107% (inactive) | 5.66% (inactive) | 101% | 107% | -4.87% (inactive) | 3.17% (inactive)
5 | Cc1ccc(-c2noc(CCC(=O)N3CCN(c4cccc(C(F)(F)F)c4)CC3)n2)cc1 | 87.5% | 91% (inactive) | 87.5% (inactive) | 71.2% (inactive) | 93.1% (inactive) | -3.76% (inactive) | 96.8% | 93.1% | -3.95% (inactive) | -2.67% (inactive)
6 | CCN(Cc1nc2cc(OC)c(OC)cc2c(=O)[nH]1)C(=O)c1ccc(S(=O)(=O)N(C)C)cc1 | 113% | 106% (inactive) | 113% (inactive) | 88.2% (inactive) | 109% (inactive) | 10.3% (inactive) | 98.5% | 109% | -3.07% (inactive) | 3.44% (inactive)
7 | CCOC(=O)N1CCN(C(=O)c2ccc3c(=O)n(CCc4ccccc4)c(=O)[nH]c3c2)CC1 | 98.5% | 108% (inactive) | 98.5% (inactive) | 77.1% (inactive) | 85.6% (inactive) | 30% (inactive) | 55.6% | 85.6% | -1.49% (inactive) | 14.8% (inactive)
8 | CCOc1cc(C(=O)NCC2CCCO2)cc(OCC)c1OCC (stereo not given) | 100% | 110% (inactive) | 100% (inactive) | 119% (inactive) | 102% (inactive) | 10% (inactive) | 92.2% | 102% | -4.86% (inactive) | -5.33% (inactive)
9 | Cc1noc(C)c1C(=O)Nc1ccc(Cl)cc1C(F)(F)F | 91% | 86.5% (inactive) | 91% (inactive) | 84.7% (inactive) | 93.1% (inactive) | -0.845% (inactive) | 94% | 93.1% | -6.13% (inactive) | 3.11% (inactive)
10 | CCn1c(=O)c(C(=O)NCCc2ccccc2)c(O)c2ccccc21 | 99% | 102% (inactive) | 99% (inactive) | 58.8% (inactive) | 61.6% (inactive) | -26% (inactive) | 87.6% | 61.6% | -1.03% (inactive) | -5.17% (inactive)
11 | Cc1cccc(-c2nc(CN3CCCC(C(=O)NC4CCCC4)C3)c(C)o2)c1 (stereo not given) | 86% | 86.5% (inactive) | 86% (inactive) | 72.3% (inactive) | 84.2% (inactive) | -11.2% (inactive) | 95.4% | 84.2% | 1.73% (inactive) | 2.9% (inactive)
12 | O=C(NCC(c1cccnc1)N1CCN(c2ccccc2)CC1)c1ccc2c(c1)OCO2 (stereo not given) | 92% | 94% (inactive) | 92% (inactive) | 105% (inactive) | 90.8% (inactive) | -7.41% (inactive) | 98.2% | 90.8% | -4.46% (inactive) | 12.9% (inactive)
13 | c1ccc(-c2nnc(CN3CCC4(CC3)OCCO4)o2)cc1 | 110% | 91.5% (inactive) | 110% (inactive) | 96.9% (inactive) | 98.7% (inactive) | 8.52% (inactive) | 90.2% | 98.7% | -0.79% (inactive) | 14.5% (inactive)
14 | CCN1CCN(S(=O)(=O)c2ccc(S(=O)(=O)N(CC)Cc3ccccc3)cc2)CC1 | 98% | 94% (inactive) | 98% (inactive) | 82.1% (inactive) | 91.9% (inactive) | -7.05% (inactive) | 99% | 91.9% | -4.27% (inactive) | -1.13% (inactive)
15 | CCOc1ccccc1OCC(=O)Nc1nnc(COC)s1 | 89% | 103% (inactive) | 89% (inactive) | 99.5% (inactive) | 91.8% (inactive) | -1.57% (inactive) | 93.3% | 91.8% | -2.8% (inactive) | 10.7% (inactive)
16 | CCSC1=NCN(CCCC(=O)O)CN1 | 118% | 100% (inactive) | 118% (inactive) | 96.3% (inactive) | 99.9% (inactive) | -1.83% (inactive) | 102% | 99.9% | 0.13% (inactive) | -0.16% (inactive)

Row | SMILES | viability [1] | Her2 level [2] | viability [3] | viability [4] | viability [5] | differential viability (reversal) ([6]; H69AR cells + 2 uM doxorubicin) | viability [6, 9] | viability [6, 10] | inhibition [7] | inhibition [8]
17 | CC1CCCCC1NC(=O)CN1CCN(Cc2ccccc2Cl)C1=O (stereo not given) | 102% | 97% (inactive) | 102% (inactive) | 90.9% (inactive) | 80.4% (inactive) | 11.9% (inactive) | 68.5% | 80.4% | -4.68% (inactive) | -7.67% (inactive)
18 | COCCn1c(=NC(=O)CSC(C)=O)sc2cc(F)ccc21 | 85% | 82.5% (inactive) | 85% (inactive) | 75.4% (inactive) | 58.2% (inactive) | 0.03% (inactive) | 58.2% | 58.2% | -3.16% (inactive) | -2.86% (inactive)
19 | COc1cc2[nH]c(=O)c(C(=O)NCCCN3CCCCC3)c(O)c2cc1OC | 99.5% | 99% (inactive) | 99.5% (inactive) | 99.5% (inactive) | 98.7% (inactive) | 7.58% (inactive) | 91.1% | 98.7% | -6.35% (inactive) | 1.11% (inactive)
20 | CCOC(=O)c1ccccc1NC(=O)Cn1cnc2c(cnn2-c2ccc(OC)cc2)c1=O | 89.5% | 91.5% (inactive) | 89.5% (inactive) | 81.4% (inactive) | 101% (inactive) | 1.5% (inactive) | 99.7% | 101% | -5.54% (inactive) | 1.83% (inactive)
21 | Cn1cnc(S(=O)(=O)NCc2cccs2)c1 | 102% | 102% (inactive) | 102% (inactive) | 96.5% (inactive) | 95.5% (inactive) | 7.67% (inactive) | 87.8% | 95.5% | 0.68% (inactive) | -1.9% (inactive)
22 | CC1/C(=N/O)C(CN(C)C)C2CC1C2(C)C (stereo not given) | 107% | 84.5% (inactive) | 107% (inactive) | 99.3% (inactive) | 108% (inactive) | 31.7% (inactive) | 76.3% | 108% | -3.38% (inactive) | -3.49% (inactive)
23 | Cc1ccc(-c2nc3ncccc3o2)cc1NC(=O)c1ccco1 | 97.5% | 76.5% (inactive) | 97.5% (inactive) | 100% (inactive) | 99.2% (inactive) | 7.96% (inactive) | 91.3% | 99.2% | -6.76% (inactive) | -2.62% (inactive)
24 | COc1ccc2cc(C(c3nnnn3C3CCCCC3)N3CCCCCC3)c3nnnn3c2c1 (stereo not given) | 94% | 72.5% (inactive) | 94% (inactive) | 81.6% (inactive) | 64.3% (inactive) | -2.87% (inactive) | 67.2% | 64.3% | -4.8% (inactive) | -2.86% (inactive)
25 | CC(=O)Nc1ccc(S(=O)(=O)NCc2cn3c(C)csc3n2)cc1 | 116% | 106% (inactive) | 116% (inactive) | 107% (inactive) | 102% (inactive) | 20.4% (inactive) | 81.3% | 102% | -8.31% (inactive) | -3.02% (inactive)
26 | CC(=O)Nc1ccc(Cl)cc1C(=O)O | 96.5% | 97.5% (inactive) | 96.5% (inactive) | 85.8% (inactive) | 106% (inactive) | 10.4% (inactive) | 95.3% | 106% | -5.87% (inactive) | -1.29% (inactive)
27 | O=C(CCN1C(=O)C2C3C=CC(C3)C2C1=O)N1CCN(c2ccccc2Cl)CC1 (stereo not given) | 97% | 89.5% (inactive) | 97% (inactive) | 82.3% (inactive) | 96% (inactive) | 8.21% (inactive) | 87.8% | 96% | -5% (inactive) | -3.17% (inactive)
28 | O=C(Nc1ccc(CN2CCOCC2)cc1)c1cc2ccccc2oc1=O | 99.5% | 88% (inactive) | 99.5% (inactive) | 92.2% (inactive) | 82.6% (inactive) | 2.02% (inactive) | 80.6% | 82.6% | -2.37% (inactive) | 3.39% (inactive)
29 | C/C(N)=C(/C#N)C(=O)COC(=O)COc1ccc(Cl)cc1 | 93% | 100% (inactive) | 93% (inactive) | 98% (inactive) | 91.9% (inactive) | -5.87% (inactive) | 97.7% | 91.9% | -7.07% (inactive) | -5.08% (inactive)
30 | COCC(=O)N(c1ccc(C(C)C)cc1)C1C=CS(=O)(=O)C1 (stereo not given) | 93.5% | 80% (inactive) | 93.5% (inactive) | 78.9% (inactive) | 89.6% (inactive) | 0.84% (inactive) | 88.8% | 89.6% | -3.08% (inactive) | 0.83% (inactive)
31 | COc1ccc(-n2c(Cc3cccn3C)nnc2SCC(=O)Nc2cccc(OC)c2)cc1 | 106% | 97.5% (inactive) | 106% (inactive) | 80.9% (inactive) | 98% (inactive) | 0.895% (inactive) | 97.1% | 98% | 1.79% (inactive) | 0% (inactive)
32 | COCCCn1c2nc3ccccc3nc2c2c(=O)n(-c3ccccc3OC)cnc21 | 97.5% | 100% (inactive) | 97.5% (inactive) | 97.8% (inactive) | 73.7% (inactive) | 6.27% (inactive) | 67.5% | 73.7% | -0.8% (inactive) | 4.75% (inactive)
